From PubChem BioAssay
Shown are actives, neighbours in structure and some others; about 2.2% of the full set was active somewhere.
CR mimetic SO: caloric restriction mimetics inhibiting age-related superoxide in yeast | S. cerevisiae aged cells, superoxide DHE fluorescence; active compounds read low | AID 2690 | 0.18% of 330,000 active | superoxide response (% of plate mean), % at 10 µM;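 active = superoxide response under a set limit, about three screen SD below normal, cut at about 65% in these data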;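 note: yeast aged for seven days with compound at 30 °C before DHE staining; 100% = average MFI of all compound-treated wells on the plate with controls excluded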
rRNA inh HTS: inhibitors of bacterial rRNA selective over humanized ribosomes; E. coli WT GFP vs humanized-ribosome RFP mutants, fluorescence, 24 h; active compounds read low; DMSO median 0, no signal -100; GFP signal change (wild-type ribosome), % (concentration not given with the values); 1.6% of 350,000 active; AID 720706;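 active = significant combined selectivity score with lowered wild-type GFP, culture density cut under 30%, mutant RFP and density less affected; inactive = any of these conditions unmet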
PglD inh: blocks C. jejuni PglD acetyltransferase activity | 0.098% of 360,000 active | purified PglD enzyme, DTNB colorimetric CoA detection | inhibition, % at 12.5 µM; in the data active = inhibition above about 16%, passing the limit was not always enough
Cneo AK release: Cryptococcus neoformans lysis via adenylate kinase release; 0.2% of 360,000 active; lysis activity, % at 15 µM; C. neoformans lysis, adenylate kinase release luminescence, 4 h; normalised: neutral wells 0, clomiphene wells 100;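 active = mean lysis activity across replicates of at least 80%, whatever share of replicates individually reach that level; inactive = mean lysis activity below 80%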
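Test system: log-phase Cryptococcus neoformans yeast cells. Input: 5 × 10^6 yeast cells/mL. Medium: fresh YPD growth medium. Doses: single dose. Incubation: static 4 h at 37 °C with compound, 1 h detection. Measured by: luminescent adenylate kinase detection reagent. Read-out: signal increase indicating cell lysis. Benchmarks: Clomiphene.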
Mot1-301 SUMO: blocks SUMOylation pathway, rescuing yeast Mot1-301 growth. S. cerevisiae Mot1-301 growth rescue, ATP luminescence, 38.5C; percent above DMSO median, 100 means doubled. growth rescue, % at 18.8 µM. 1% of 320,000 active. AID 2716;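 active = every valid replicate shows activation above 250% relative to neutral control wells; inactive = the rest, any valid replicate at or below 250%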;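 note: OY570 slx delta 5 strain wells were the positive control but not used for scaling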
CR mimetic CP: yeast aging superoxide inhibition, cherry pick confirmation | shares compounds with CR mimetic SO | S. cerevisiae aging, superoxide DHE fluorescence; active compounds read low | superoxide response (% of plate), % at 10 µM | 1% of 850 active;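 active = superoxide signal below 65% of the plate average of sample wells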;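 note: cells aged with compound for 7 days at 30 degrees C before staining; 100% equals mean DHE fluorescence of all compound wells on the plate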
DHE fluor count: counter-screen for compounds affecting DHE oxidation and fluorescence in yeast; S. cerevisiae BY4741, flow cytometry; active compounds read low; shares compounds with CR mimetic SO; fluorescence response, % at 10 µM; 850 tested, under 10 active;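 active = fluorescence response below 15%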;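 note: percent of the mean fluorescence averaged over all compound wells on the plate; lower means stronger quenching of DHE signal or ROS scavenging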
Mot1 SUMO dose: inhibits SUMO pathway, affecting Mot1-301 yeast growth | growth activity, percent, % at 42 µM | AID 493004 | S. cerevisiae Mot1-301 galactose growth, ATP luminescence, 24 h; -100 = growth of slx-deleted rescue strain | 2,300 tested, under 10 active | shares compounds with Mot1-301 SUMO;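 active = Signal drops as the depositor expects, and the fitted half-maximal dose is no more than ten times the top valid tested dose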;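 note: more negative values mean stronger growth rescue toward the control strain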
AID977621: growth inhibition of wild-type GFP E. coli, dose response, H69 mutant RFP, cherry-pick | shares compounds with rRNA inh HTS | E. coli wild-type GFP strain growth, fluorescence, 24 h | activity change, negative = inhibition at 50 µM | 1,900 tested, under 10 active | AID 977621;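 active = Wild-type ribosome reporter drop at least double the humanized mutant ribosome reporter drop, growth loss under a set limit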;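 note: wild-type GFP and H69 mutant RFP strains grown together 50/50 in each well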
Starred values were filed as active, the others as inactive; / = no result shown; + = active, no number; ! = repeats disagree.

SMILES	CR mimetic SO	rRNA inh HTS	PglD inh	Cneo AK release	Mot1-301 SUMO	Mot1 SUMO dose	others
CN1C(=O)NC(=O)[C@]2(Cc3ccccc3N3CCN(c4ccccc4)CC32)C1=O (stereo partly specified)	111	/	-3	1	663*	1
[N-]=[N+]=NCCN1CCC(O)CCC1=O (stereo unspecified)	93	-11	-4	3	+	0
CN1C(=O)C(=Cc2ccc(N3CCCCC3)o2)C(=O)N(C)C1=S	115	/	/	/	848*	0
CC(C)Oc1ccc(C2(C#N)CC[N+](C)(C)CC2)cc1	93	/	/	/	670*	1
Cn1c(O)c(C(c2ccncc2)c2c(O)n(C)c(=S)n(C)c2=O)c(=O)n(C)c1=S	111	/	0	3	-3	/
CC=Cc1ccc2n(c1=O)C[C@H]1[C@H](CO)[C@@H](C(=O)OC)[C@@H]2N1S(=O)(=O)c1ccccc1C (mixture of isomers)	/	-2	-1	0	/	/
C[C@]12CCC3C(CC[C@H]4C[C@@H](O)CC[C@]34C)C1C[C@@H](N)[C@@H]2O (stereo partly specified)	93	/	-3	1	-9	/	CR mimetic CP=103;DHE fluor count=98
CCOP(=O)(Cc1cc(C(=O)CC)c(C)o1)OCC	95	17	-3	0	658*	0
CN1[C@H](CO)[C@H]2c3ccccc3NC[C@H]21	/	5	-1	1	/	/
CC(=O)c1cn(Cc2ccccc2F)c2ccccc12	/	-4	-1	-3	/	/
Cc1ccccc1NC1=NCCCS1	109	/	/	/	469*	0
Fc1ccc2c(c1)nnn2C1CCN(Cc2nnnn2C2CCCCC2)CC1	112	/	4	-2	733*	0
CCN(CC)c1ccc(N=Cc2c(O)n(Cc3ccccc3)c(=O)[nH]c2=O)cc1	104	/	-10	1	385*!	0
C[C@]12CC[C@H](O)C[C@H]1CC[C@@H]1[C@@H]2CC[C@]2(C)C(=O)CC[C@@H]12	48*	-32	-1	-4	/	/	CR mimetic CP=78;DHE fluor count=118
CCN(CC)c1ccc(N=Cc2c(O)n(-c3ccccc3)c(=O)[nH]c2=O)cc1	103	-7	/	/	-25	/
CCCCn1c(NC(=O)c2ccco2)c(C(=O)OCC)c2nc3ccccc3nc21	131	/	0	-2	-2	/
Nc1cc2nc3ccccc3nc2cc1N	41*	-7	-6	2	-4	/	CR mimetic CP=68;DHE fluor count=89
CCC12CN3CCN(CC(C3)/C1=N/NC(=O)c1ccncc1)C2	89	13	1	1	507*	1
C[C@]12CCC3C(CC[C@H]4C[C@H](O)CC[C@]34C)C1C[C@H](O)[C@H]2O (stereo partly specified)	/	2	2	-2	/	/
Clc1cnc(Oc2ccc(Oc3ncc(Cl)cc3Cl)cc2)c(Cl)c1	116	9	-3	0	623*	0
C[C@]12CCC3C(CC[C@@H]4C[C@H](O)CC[C@]34C)C1CCC2=O (stereo partly specified)	64*	/	-4	1	-5	/	CR mimetic CP=82;DHE fluor count=92
Cn1c(O)c(C(c2ccccn2)c2c(O)n(C)c(=S)n(C)c2=O)c(=O)n(C)c1=S	101	/	/	/	477*	0
O=C(Cc1cccnc1)N1CCCCN2[C@H](C1)[C@H](c1ccc(C#CC3CCCC3)cc1)[C@@H]2CO	/	-51	-4	2	/	/
O=Cc1cn(Cc2ccccc2F)c2ccccc12	94	-25*	/	/	+	0
COc1cccc(-c2ccc3n(c2=O)C[C@H]2[C@H](CO)[C@@H](C(=O)O)[C@@H]3N2Cc2ccccc2F)c1	/	-3	/	/	/	/
SMILES	CR mimetic SO	rRNA inh HTS	PglD inh	Cneo AK release	Mot1-301 SUMO	Mot1 SUMO dose	others
N#Cc1ccc(-c2ccc([C@H]3[C@H](CO)N4CCCCN(C(=O)Cc5ccccc5)C[C@@H]34)cc2)cc1	/	-22	0	2	/	/
CCN(CC)c1ccc(C=C2C(=O)N(C)C(=S)N(C)C2=O)o1	114	6	-1	-1	-18	/
C#C[C@]1(O)[C@H](O)CC2C3CC[C@H]4C[C@@H](O)CC[C@]4(C)C3CC[C@@]21C (stereo partly specified)	94	3	7	0	3	/	CR mimetic CP=98;DHE fluor count=96
COC(=O)[C@@H]1[C@@H](CO)[C@@H]2Cn3c(ccc(C4=CCCC4)c3=O)[C@H]1N2C(=O)CC1CC1	/	2	-1	-6	/	/
COC(=O)[C@@H]1[C@@H](CO)[C@@H]2Cn3c(ccc(-c4ccccc4OC)c3=O)[C@H]1N2Cc1ccccc1	/	-5	1	-1	/	/
N=c1c[n+](C2CCCCC2)[n-]o1	95	18	3	1	484*	1
C[C@]12CCC3C(CC[C@H]4C[C@@H](O)CC[C@]34C)[C@H]1CC[C@H]2O (stereo partly specified)	78	-20*	-7	-1	-9	/	CR mimetic CP=97;DHE fluor count=101;AID977621=-26
COC(=O)[C@H]1[C@H](CO)[C@H]2Cn3c(cccc3=O)[C@@H]1N2C(=O)C1CCCC1	/	4	3	-9	/	/
CN1C2CCC1CC(OC(=O)c1ccc([N+](=O)[O-])cc1)C2 (stereo unspecified)	105	9	/	/	474*	0
COC(=O)c1c(C)n(Cc2ccccc2)c2ccc(O)cc12	103	-32	-1	-8	4	/
CCCNC(=O)[C@H]1[C@H](CO)[C@H]2Cn3c(cccc3=O)[C@@H]1N2CCC	/	3	2	-2	/	/
O=C1NC(=O)[C@]2(Cc3ccccc3N3CCN(c4ccccc4)CC32)C(=O)N1c1ccccc1 (stereo partly specified)	119	/	-2	1	16	/
Cc1ccc(OC(=O)N(C)C[C@@H]2OCc3ccccc3-c3c(n(C)c4ccccc34)C(=O)N([C@@H](C)CO)C[C@@H]2C)cc1	/	-4	/	/	/	/
C[C@]12CCC3C(CC[C@H]4C[C@@H](O)CC[C@]34C)C1C[C@@H](Br)[C@@H]2O (stereo partly specified)	101	2	/	/	8	/
C[C@]12CCC3[C@@H](CC[C@H]4C[C@@H](O)CC[C@]34C)C1CCC2=O (stereo partly specified)	81	-19	-3	-1	67	/
O=C(Cc1ccccn1)N1CCCCN2[C@H](CO)[C@H](c3ccc(-c4ccccc4F)cc3)[C@@H]2C1	/	-3	2	3	/	/
